The source of these data is ChEMBL document CHEMBL4342467, “Discovery of a Novel Dual-Target Inhibitor of ERK1 and ERK5 That Induces Regulated Cell Death to Overcome Compensatory Mechanism in Specific Tumor Types” (J Med Chem, 2020).

Active and inactive are the calls of the source. Some results are limits rather than exact numbers.

Data set [1] concerns the target Mitogen-activated protein kinase 7 (Homo sapiens) (UniProt Q13164). The data set is described as follows: Inhibition of ERK5 (unknown origin) at 1 uM by Z'-Lyte assay relative to control.
Another data set concerns HeLa. The data set is described as follows: Antiproliferative activity against human HeLa cells assessed as reduction in cell viability measured after 24 hrs. It counts as functional, cell-based.
The target in data set [2] is Mitogen-activated protein kinase 7 (Homo sapiens) (UniProt Q13164). The data set is described as follows: Inhibition of wild-type human partial length ERK5 (M1 to A409 residues) expressed in bacterial expression system at 1 uM by Kinomescan method relative to control. A digest of the protocol:
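KINOMEscan binding assays over a 100-kinase panel, with test compound at 1 μM. Results are given as % inhibition.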

Data set [3] shares this target. The data set is described as follows: Inhibition of ERK5 in human MKN74 cells assessed as reduction in ERK5 phosphorylation at T218/Y220 residue at 0.5 uM measured up to 24 hrs by Western blot analysis. It counts as cell-based. In general terms: In western blotting, separated proteins are transferred to a membrane and probed.
Data set [4] shares this target. The data set is described as follows: Inhibition of ERK5 in human MKN74 cells harboring ERK1/2 siRNA assessed as reduction in ERK5 phosphorylation at 0.5 uM by Western blot analysis. It counts as cell-based. The method in brief:
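MKN-74 cells were transfected with ERK1/2-specific siRNA or negative-control siRNA, then exposed to compound. ERK1/2, p-ERK1/2, ERK5 and p-ERK5 were read by immunoblotting, with GAPDH as loading control.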

A short description of data set [5]: Half life in Sprague-Dawley rat at 10 mg/kg, po by LC-MS analysis. The class given is ADME, organism-based. Particulars: in vivo. A digest of the protocol:
(§1)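 Rats, two groups of 3; single i.v. dose 1 mg/kg or oral dose 10 mg/kg. Plasma concentration-time profiles used to derive T1/2, Tmax, Cmax, AUC0-t, AUC0-∞ and oral bioavailability. Data from triplicate testing, ± standard deviation.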

Data set [6] is described as follows: Cmax in Sprague-Dawley rat at 10 mg/kg, po by LC-MS analysis. Particulars: in vivo. It counts as ADME, organism-based. On the set-up: dose 10 mg/kg, route oral. A digest of the protocol: as §1
Data set [7] can be described thus: AUC (0 to t) in Sprague-Dawley rat at 10 mg/kg, po by LC-MS analysis. The class given is ADME, organism-based. Particulars: in vivo. A digest of the protocol:
as §1

Sequence of Mitogen-activated protein kinase 7 (Homo sapiens) (Q13164 2-816 limits assumed): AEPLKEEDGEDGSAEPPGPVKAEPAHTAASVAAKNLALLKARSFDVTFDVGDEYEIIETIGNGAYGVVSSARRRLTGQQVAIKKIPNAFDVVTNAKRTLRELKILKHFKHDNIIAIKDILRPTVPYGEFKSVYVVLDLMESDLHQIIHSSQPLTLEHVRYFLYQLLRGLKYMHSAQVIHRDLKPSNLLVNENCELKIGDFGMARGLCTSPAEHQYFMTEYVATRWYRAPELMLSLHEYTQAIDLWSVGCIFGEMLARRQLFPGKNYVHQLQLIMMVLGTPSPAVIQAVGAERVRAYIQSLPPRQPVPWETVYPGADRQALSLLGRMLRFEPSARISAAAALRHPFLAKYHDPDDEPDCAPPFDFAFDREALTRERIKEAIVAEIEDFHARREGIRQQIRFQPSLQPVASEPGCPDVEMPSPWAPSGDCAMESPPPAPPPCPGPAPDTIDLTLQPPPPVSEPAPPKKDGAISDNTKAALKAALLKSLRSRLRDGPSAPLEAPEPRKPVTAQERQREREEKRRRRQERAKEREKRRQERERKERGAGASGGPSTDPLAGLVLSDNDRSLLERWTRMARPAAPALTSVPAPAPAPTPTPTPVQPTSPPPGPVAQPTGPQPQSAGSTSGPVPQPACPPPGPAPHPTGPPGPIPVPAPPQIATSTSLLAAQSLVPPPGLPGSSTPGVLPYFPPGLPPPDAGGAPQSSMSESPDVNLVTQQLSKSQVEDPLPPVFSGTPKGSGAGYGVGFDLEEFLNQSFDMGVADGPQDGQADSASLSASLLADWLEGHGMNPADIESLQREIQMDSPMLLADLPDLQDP

For `NC(=O)c1c(NC(=O)c2ccccc2Cl)sc2c1CCN(C(=S)Nc1ccccc1Cl)C2`, the values for the inhibition in data set [1] and in data set [2] were 89.3% and 87%, respectively. In addition, the IC50 (usually the point on the concentration scale where inhibition reaches its midpoint) with HeLa is more than 50 µM. Also, the inhibition entry in data set [3] and in data set [4] was “Active” each time. In data set [5], the half-life – broadly, the time needed for the level to fall by half in the phase considered – is 1.24 h. For the same compound, the highest level in data set [6] (Cmax) was 1560 ng/mL. In addition, in data set [7], the AUC(0-t) – broadly, the area under the concentration-time curve up to a stated or last time point – was found to be 5080 ng·h/mL.
